From ChEMBL document CHEMBL1154200, “Steroidal glycosides from Agave utahensis and their cytotoxic activity” (J Nat Prod, 2009) come the findings set out here.

In assay [1] the test system is HL-60. The experiment in a line: Induction of apoptosis in human HL60 cells assessed as caspase-3 activation at 20 ug/ml after 6 hrs. The format is functional, cell-based. The essentials:
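HL-60 cells (2 × 10^6) treated 6 h at 37 °C at 0, 10 or 20 µg/mL, with 10 µg/mL etoposide as reference, then lysed on ice. Lysate equivalent to 200 µg protein mixed with reaction buffer containing DEVD-pNA. Incubated 2 h at 37 °C, released pNA read at 405 nm. Mean ± SE of triplicates.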

Assay [2] deals with HL-60. As to the kind of experiment: Induction of apoptosis in human HL60 cells by morphology study. The format is functional, cell-based.
Assay [3] concerns HL-60. The experiment in a line: Cytotoxicity against human HL60 cells after 72 hrs by MTT assay. The format is functional, cell-based. As to conditions: HL-60, 72 h. The method in brief:
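HL-60 cells kept in RPMI 1640 with heat-inactivated 10% FBS, penicillin and streptomycin. Seeded at 4 × 10^4 cells/mL and preincubated 24 h at 37 °C in air/CO2 (19:1). Sample added in EtOH-H2O (1:1) to final 0.1-10 µg/mL, vehicle alone in controls. Incubated 72 h more, growth read by modified MTT (Sargent and Taylor). IC50 taken from dose-response curve. Triplicate.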
On the technique in general: Formazan colour is commonly taken as a measure of viable cells.

In assay [4] the test system is HL-60. As to the kind of experiment: Cytotoxicity against human HL60 cells at 10 ug/mL after 72 hrs by MTT assay.
Assay [5] deals with HL-60. The experiment in a line: Induction of DNA fragmentation in human HL60 cells at 20 ug/ml after 18 hrs by agarose gel electrophoresis. The format is functional, cell-based. The method in brief: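 HL-60 cells treated 18 h at 37 °C at 0, 10 or 20 µg/mL, with 10 µg/mL etoposide as reference. Genomic DNA extracted from 2 × 10^6 cells by kit with RNase A step. Run on 2% agarose in 40 mM Tris-acetate (pH 7.4) at 50 V for 1 h. Ladder pattern viewed under UV.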

In brackets after ≈: the same amount, converted by molar mass. Activity calls are given as the source filed them. The rule behind the calls is not given here.

Regarding `C[C@@H]1CC[C@@]2(OC1)O[C@H]1C[C@H]3[C@@H]4CC[C@@H]5C[C@@H](O[C@@H]6O[C@H](CO)[C@H](O[C@@H]7O[C@H](CO)[C@@H](O)[C@H](O)[C@H]7O[C@@H]7O[C@H](CO)[C@@H](O)[C@H](O)[C@H]7O)[C@H](O)[C@H]6O)CC[C@]5(C)[C@H]4CC[C@]3(C)[C@H]1[C@@H]2C`, the result in the assay with HL-60 [1] and in the assay with HL-60 [2] was Active. Also, in the assay on HL-60 [3], the half-inhibitory concentration (IC50) (as a rule, the concentration at which inhibition is half-maximal) is 4.9 µg/mL (≈ 5.43 µM).
For the compound `CO[C@]1(CC[C@@H](C)CO[C@@H]2O[C@H](CO)[C@@H](O)[C@H](O)[C@H]2O)O[C@H]2C[C@H]3[C@@H]4CC[C@@H]5C[C@@H](O[C@@H]6O[C@H](CO)[C@@H](O[C@@H]7O[C@H](CO)[C@@H](O)[C@H](O)[C@H]7O)[C@H](O)[C@H]6O)CC[C@]5(C)[C@H]4CC[C@]3(C)[C@H]2[C@@H]1C`, the result in the assay on HL-60 [4] was inactive.
Same read-out and setting: the value for `C[C@@H]1CC[C@@]2(OC1)O[C@H]1C[C@H]3[C@@H]4CC[C@@H]5C[C@@H](O[C@@H]6O[C@H](CO)[C@@H](O[C@@H]7O[C@H](CO)[C@@H](O)[C@H](O)[C@H]7O)[C@H](O)[C@H]6O)CC[C@]5(C)[C@H]4CC(=O)[C@]3(C)[C@H]1[C@@H]2C` was “inactive”; that for `C[C@@H]1CC[C@@]2(OC1)O[C@H]1C[C@H]3[C@@H]4CC[C@@H]5C[C@@H](O[C@@H]6O[C@H](CO)[C@@H](O[C@@H]7O[C@H](CO)[C@@H](O)[C@H](O)[C@H]7O)[C@H](O)[C@H]6O)[C@@H](O)C[C@]5(C)[C@H]4CC[C@]3(C)[C@H]1[C@@H]2C` was “inactive”.
Turning to `C[C@@H]1CC[C@@]2(OC1)O[C@H]1C[C@H]3[C@@H]4CC[C@@H]5C[C@@H](O[C@@H]6O[C@H](CO)[C@@H](O[C@@H]7O[C@H](CO)[C@@H](O)[C@H](O)[C@H]7O)[C@H](O)[C@H]6O)CC[C@]5(C)[C@H]4CC[C@]3(C)[C@H]1[C@@H]2C`, the outcome with HL-60 [5], in the assay on HL-60 [1] and with HL-60 [2] was Active. This compound had a half-inhibitory concentration (IC50) with HL-60 [3] of 4.9 µg/mL (≈ 6.61 µM).
For the compound `C[C@@H]1CC[C@@]2(OC1)O[C@H]1C[C@H]3[C@@H]4CC[C@@H]5C[C@@H](O[C@@H]6O[C@H](CO)[C@H](O)[C@H](O[C@@H]7O[C@H](CO)[C@@H](O)[C@H](O)[C@H]7O)[C@H]6O)CC[C@]5(C)[C@H]4CC(=O)[C@]3(C)[C@H]1[C@@H]2C`, in the assay with HL-60 [4], the result was inactive.
As to `C[C@@H]1CC[C@@]2(OC1)O[C@H]1C[C@H]3[C@@H]4CC[C@@H]5C[C@@H](O[C@@H]6O[C@H](CO)[C@H](O)[C@H](O[C@@H]7O[C@H](CO)[C@@H](O)[C@H](O)[C@H]7O)[C@H]6O)CC[C@]5(C)[C@H]4CC[C@]3(C)[C@H]1[C@@H]2C`, the result with HL-60 [2] was inactive. For the same compound, the IC50 in the assay with HL-60 [3] was 7 µg/mL (≈ 9.45 µM).
Regarding `C[C@@H]1CC[C@@]2(OC1)O[C@H]1C[C@H]3[C@@H]4CC[C@@H]5C[C@@H](O[C@@H]6O[C@H](CO)[C@H](O[C@@H]7O[C@H](CO)[C@@H](O)[C@H](O)[C@H]7O)[C@H](O)[C@H]6O[C@@H]6O[C@H](CO)[C@@H](O)[C@H](O)[C@H]6O)[C@@H](O)C[C@]5(C)[C@H]4CC[C@]3(C)[C@H]1[C@@H]2C`, in the assay on HL-60 [4], the outcome was inactive.
The same measure, in the same setting: the entry for `C[C@@H]1CC[C@@]2(OC1)O[C@H]1C[C@H]3[C@@H]4CC[C@@H]5C[C@@H](O[C@@H]6O[C@H](CO)[C@H](O[C@@H]7O[C@H](CO)[C@@H](O)[C@H](O)[C@H]7O[C@@H]7O[C@H](CO)[C@@H](O)[C@H](O)[C@H]7O)[C@H](O)[C@H]6O)[C@@H](O)C[C@]5(C)[C@H]4CC[C@]3(C)[C@H]1[C@@H]2C` is “inactive”.
